The values that follow come from paper PMC9078949 (RSC Advances, 2018).

One assay concerns the target T1, CXCR2 (Homo sapiens, UniProt P25025).
T1 sequence (P25025 1-360): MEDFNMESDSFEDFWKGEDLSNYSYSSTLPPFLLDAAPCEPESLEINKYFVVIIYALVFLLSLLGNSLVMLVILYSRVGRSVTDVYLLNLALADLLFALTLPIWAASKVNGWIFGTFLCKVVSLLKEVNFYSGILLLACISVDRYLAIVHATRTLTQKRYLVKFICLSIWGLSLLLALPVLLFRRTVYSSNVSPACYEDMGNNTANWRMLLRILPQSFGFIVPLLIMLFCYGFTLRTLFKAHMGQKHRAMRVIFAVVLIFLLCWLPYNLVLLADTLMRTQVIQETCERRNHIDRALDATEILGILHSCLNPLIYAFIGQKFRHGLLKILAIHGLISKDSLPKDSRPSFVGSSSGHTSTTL
The experiment in a line: CXCR2 antagonistic activity assay. It counts as cell-based. The gist of the method:
(§1)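 HEK293 cells stably co-expressing Gα16 with either CXCR1 or CXCR2 were seeded and grown for 24 h. They were loaded with 2 μmol L−1 Fluo-4 AM in HBSS (pH 7.4, with BSA and 250 μmol L−1 sulfinpyrazone) for 45 min at 37 °C, and excess dye was removed. Test compound was added for 10 min at room temperature before IL-8 injection. Calcium signal was read at ex 485/em 525 nm. IC50 came from nonlinear regression of log concentration–response curves; each experiment was run ≥3 times.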

For a further assay, the target named is T2, CXCR1 (Homo sapiens, UniProt P25024).
T2 sequence (P25024 1-350): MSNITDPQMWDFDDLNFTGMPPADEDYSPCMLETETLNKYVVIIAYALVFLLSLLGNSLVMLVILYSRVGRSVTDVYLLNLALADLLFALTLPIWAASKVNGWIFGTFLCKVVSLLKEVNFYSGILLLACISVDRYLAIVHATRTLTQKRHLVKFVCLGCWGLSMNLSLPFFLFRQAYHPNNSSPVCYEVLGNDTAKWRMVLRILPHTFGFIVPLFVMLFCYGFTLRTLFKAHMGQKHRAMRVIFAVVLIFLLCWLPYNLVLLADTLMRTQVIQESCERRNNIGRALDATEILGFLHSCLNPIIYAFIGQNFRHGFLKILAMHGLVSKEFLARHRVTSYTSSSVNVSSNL
The experiment in a line: CXCR1 antagonistic activity assay. The format is cell-based. The gist of the method:
as §1

Where only a bound is given, the exact number is not on record here.

For orientation: IC50 means the concentration needed to halve the response being measured. Lower therefore signals inhibition by little substance.

As for `Cc1ccc(Nc2c(NC3C[C@@H]4CC[C@H]3C4)c(=O)c2=O)c(O)c1` (stereo partly drawn) [2a, 3-(((1S,4R)-Bicyclo[2.2.1]heptan-2-yl)amino)-4-((2-hydroxy-4-methylphenyl)amino)cyclobut-3-ene-1,2-dione], the values for the IC50 on CXCR2 and against CXCR1 were 3.8 µM and 86.1 µM, respectively. On CXCR2, the “Ratio = CXCR1 IC50/CXCR2 IC50 (selectivity for CXCR2 over CXCR1)” value is 22.7.
For `CN(C)C(=O)c1cccc(Nc2c(NC3C[C@H]4C[C@@H]3C3CCC[C@@H]34)c(=O)c2=O)c1O` (stereo partly drawn) [1d, 2-Hydroxy-N,N-dimethyl-3-((2-(((4R,7R,7aR)-octahydro-1H-4,7-methanoinden-5-yl)amino)-3,4-dioxocyclobut-1-en-1-yl)amino)benzamide], in that order: 1 µM, 6.7 µM and 6.7.
Regarding `CN(C)C(=O)c1cccc(Nc2c(NC3C[C@H]4CC[C@@H](C3)N4C(=O)OC(C)(C)C)c(=O)c2=O)c1O` (stereo partly drawn) [1b, Tert-butyl (1R,5S)-3-((2-((3-(dimethylcarbamoyl)-2-hydroxyphenyl)amino)-3,4-dioxocyclobut-1-en-1-yl)amino)-8-azabicyclo[3.2.1]octane-8-carboxylate], the half-maximal inhibitory concentration (IC50) against CXCR2 and against CXCR1 was greater than 100 µM in each case.
On to `Cl.O=C(c1cccc(Nc2c(NC3C[C@@H]4CC[C@H]3C4)c(=O)c2=O)c1O)N1CCNCC1` (stereo partly drawn) [2h, 3-(((1S,4R)-Bicyclo[2.2.1]heptan-2-yl)amino)-4-((2-hydroxy-3-(piperazine-1-carbonyl)phenyl)amino)cyclobut-3-ene-1,2-dione hydrochloride], for which, on CXCR2, the 50% inhibitory concentration (IC50) was determined as 0.53 µM and the “Ratio = CXCR1 IC50/CXCR2 IC50 (selectivity for CXCR2 over CXCR1)” value was greater than 188.7. The same compound showed a concentration for half-maximal inhibition (IC50) at CXCR1 greater than 100 µM.
For `N#Cc1ccc(Nc2c(NC3C[C@@H]4CC[C@H]3C4)c(=O)c2=O)c(O)c1` (stereo partly drawn) [2b, 4-((2-(((1S,4R)-Bicyclo[2.2.1]heptan-2-yl)amino)-3,4-dioxocyclobut-1-en-1-yl)amino)-3-hydroxybenzonitrile], in that order: 0.45 µM, 94.9 and 42.7 µM.
The matching figures for `CC(C)S(=O)(=O)c1c(Cl)ccc(Nc2c(NC3C[C@@H]4CC[C@H]3C4)c(=O)c2=O)c1O` (stereo partly drawn) [2c, 3-(((1S,4R)-Bicyclo[2.2.1]heptan-2-yl)amino)-4-((4-chloro-2-hydroxy-3-(isopropylsulfonyl)phenyl)amino)cyclobut-3-ene-1,2-dione]: 0.12 µM, 103.3 and 12.4 µM.
Regarding `O=C(c1cccc(Nc2c(NC3C[C@@H]4CC[C@H]3C4)c(=O)c2=O)c1O)N1CCCCC1` (stereo partly drawn) [2f, 3-(((1S,4R)-Bicyclo[2.2.1]heptan-2-yl)amino)-4-((2-hydroxy-3-(piperidine-1-carbonyl)phenyl)amino)cyclobut-3-ene-1,2-dione], at CXCR2, the half-maximal inhibitory concentration (IC50) was 0.59 µM and the “Ratio = CXCR1 IC50/CXCR2 IC50 (selectivity for CXCR2 over CXCR1)” value turned out to be 17.5. This compound also returned an IC50 on CXCR1 of 10.3 µM.
For `CC(C)(C)OC(=O)N1CCN(C(=O)c2cccc(Nc3c(NC4C[C@@H]5CC[C@H]4C5)c(=O)c3=O)c2O)CC1` (stereo partly drawn) [2g, Tert-butyl 4-(3-((2-(((1S,4R)-bicyclo[2.2.1]heptan-2-yl)amino)-3,4-dioxocyclobut-1-en-1-yl)amino)-2-hydroxybenzoyl)piperazine-1-carboxylate], in that order: 0.42 µM, 13.3 and 5.6 µM.
The matching figures for `CN(C)C(=O)c1cccc(Nc2c(NC3C[C@H]4CC[C@]3(C)C4(C)C)c(=O)c2=O)c1O` (stereo partly drawn) [1c, 3-((3,4-Dioxo-2-(((1R,4R)-1,7,7-trimethylbicyclo[2.2.1]heptan-2-yl)amino)cyclobut-1-en-1-yl)amino)-2-hydroxy-N,N-dimethylbenzamide]: 5.5 µM, 6.5 and 35.6 µM.
As for `CN(C)C(=O)c1cccc(Nc2c(NCC3C[C@H]4CC[C@@H]3C4)c(=O)c2=O)c1O` (stereo partly drawn) [1f, 3-((2-((((1R,4S)-Bicyclo[2.2.1]heptan-2-yl)methyl)amino)-3,4-dioxocyclobut-1-en-1-yl)amino)-2-hydroxy-N,N-dimethylbenzamide], the IC50 was 23.6 µM against CXCR2 and 48.8 µM against CXCR1. Also, the “Ratio = CXCR1 IC50/CXCR2 IC50 (selectivity for CXCR2 over CXCR1)” value at CXCR2 stood at 2.1.
For `CC(C)[S+]([O-])c1c(Cl)ccc(Nc2c(NC3C[C@@H]4CC[C@H]3C4)c(=O)c2=O)c1O` (stereo partly drawn) [2d, 3-(((1S,4R)-Bicyclo[2.2.1]heptan-2-yl)amino)-4-((4-chloro-2-hydroxy-3-(isopropylsulfinyl)phenyl)amino)cyclobut-3-ene-1,2-dione], in that order: 0.092 µM, 6.5 µM and 70.7.
With `CN(C)C(=O)c1cccc(Nc2c(NCC3C[C@H]4C=C[C@@H]3C4)c(=O)c2=O)c1O` (stereo partly drawn) [1e, 3-((2-((((1S,4S)-Bicyclo[2.2.1]hept-5-en-2-yl)methyl)amino)-3,4-dioxocyclobut-1-en-1-yl)amino)-2-hydroxy-N,N-dimethylbenzamide], on CXCR2, the concentration for half-maximal inhibition (IC50) amounted to 2.6 µM and the “Ratio = CXCR1 IC50/CXCR2 IC50 (selectivity for CXCR2 over CXCR1)” value was determined as 11.8. The 50% inhibitory concentration (IC50) against CXCR1 worked out at 30.8 µM.
As to `CN(C)C(=O)c1cccc(Nc2c(NC3C[C@@H]4CC[C@H]3C4)c(=O)c2=O)c1O` (stereo partly drawn) [1a, 3-((2-(((1S,4R)-Bicyclo[2.2.1]heptan-2-yl)amino)-3,4-dioxocyclobut-1-en-1-yl)amino)-2-hydroxy-N,N-dimethylbenzamide], at CXCR2, the IC50 was determined as 0.062 µM and the “Ratio = CXCR1 IC50/CXCR2 IC50 (selectivity for CXCR2 over CXCR1)” value is 113. The same compound yielded an IC50 at CXCR1 of 7 µM.
